Reference: ChEMBL document CHEMBL4513216, “Probing the Open Global Health Chemical Diversity Library for Multistage-Active Starting Points for Next-Generation Antimalarials” (ACS Infect Dis, 2020)

Test: Toxicity liver stage against HepG2, at 10uM
Type: cell-based
Design: test concentration 10 uM, cell line HepG2-A16-CD81EGFP
Settings: human, HepG2-A16-CD81EGFP cells; read-out: INHIBITION
Procedure, shortened: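 Uninfected HepG2-A16-CD81EGFP cells, 3 × 10^3 per well, 1536-well, plated on prespotted compound at 10 μM final, parasite-free screening media added to match infected plates; puromycin 10 μM positive, DMSO 0.5% negative; run in parallel with 48 h PbLuc assay at 37 °C, 5% CO2; viability by CellTiter-Glo luminescence, normalized to controls.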

SMILES	cytotoxicity at 10 µM [%]
CCS(=O)(=O)c1ccc2oc([C@H]3CCN(Cc4ccccc4)C3)nc2c1	4.03
c1ccc(-c2noc([C@@H]3Cc4nc[nH]c4CN3)n2)cc1	-4.26
CN(CCc1ccccn1)C(=O)c1cnn(-c2ccccc2F)c1N	-4.85
Cc1csc2cc(C(=O)NC3CC3)cnc12	-0.697
CC(C)CCNC(=O)c1csc(NC2CC2)n1	-0.243
COc1cccc2c1ccn2CCNC(=O)CC(C)C	4.38
O=C(CC1CCCC1)NCCS(=O)(=O)N1CCN(c2ncccn2)CC1	-1
O=C(CCO)N1C[C@H]2CN(c3ccccc3)C(=O)[C@H]2C1	1.35
CNC(=O)c1nc2c(s1)CCN(C(=O)c1cccc(OC)c1)CC2	9.84
CCOCC(=O)N1CCCn2c(CN3CCOCC3)nnc2C1	-132
N#Cc1cccc(N2CCCC3(C2)CN(c2nncs2)CCO3)c1 (stereo unspecified)	0.922
Cn1nc(C#N)c2c1CN(C(=O)c1ccco1)CCC2	-133
Cc1ccc(Cl)cc1NC(=O)Cn1cc(C(=O)O)ccc1=O	-1.45
COc1cccc(-c2cc(C(=O)NCCCn3nc(C)cc3C)[nH]n2)c1	-5.86
CCOC(=O)Cc1n[nH]c(-c2cncc(Br)c2)n1	3.24
O=C(c1ccc(-c2ccc(O)nc2)s1)N1CCCCC1	3.35
COC(C)C(=O)N(CC(N)=O)Cc1cccc(Oc2ccccc2)c1 (stereo unspecified)	1.46
N#Cc1cnc2cc(F)cc(F)c2c1NC1CCN(CC(N)=O)CC1	0
CS(=O)(=O)N1CCN(C(=O)CCC2CCCO2)CC1 (stereo unspecified)	0.815
CNC(=O)CN1CCC(CN(C)CCSc2ccccc2)CC1	-0.488
COCc1ccccc1NC(=O)CCNC(=O)c1ccoc1	-3.94
CC(CNC(=O)c1ccco1)N1CCc2sccc2C1 (stereo unspecified)	0.107
NC(=O)CSc1ccccc1NCc1nc(Cc2ccccc2)no1	7.04

SMILES	cytotoxicity at 10 µM [%]
Cc1cc(CNC(=O)NCC(O)c2cccc(F)c2)no1 (stereo unspecified)	3.1
COC1CCN(c2ccc(F)cc2CN(C)C(=O)c2cc[nH]n2)CC1	-4.32
COCCSCC(=O)NCc1ccc(N(C)C)cc1	19
CCc1ccc(S(=O)(=O)Nc2ccn(CC(=O)OC)n2)cc1	7.22
CCC(C)NC(=O)c1cncc(Br)c1 (stereo unspecified)	1.24
O=C(CS(=O)(=O)c1ncccc1Cl)NC1CCCc2ccccc21 (stereo unspecified)	-7.69
N#Cc1cnc(NC2CCN(C(=O)C3CCCCC3)CC2)c(Cl)c1	-3.75
CCCOCC(=O)Nc1ncc(I)cc1C	1.46
O=C(NCC(O)c1ccc(F)cc1F)c1ccccc1 (stereo unspecified)	4.15
Cc1cccc(C(=O)NCC(O)c2ccc(F)cc2F)c1 (stereo unspecified)	6.27
CCC(C)NC(=O)c1ccc(CNC(=O)COC)cc1 (stereo unspecified)	10.7
Cc1nn(C)c(N2CCOCC2)c1CNC1CCS(=O)(=O)C1 (stereo unspecified)	-3.99
CC(C)c1cc(C(=O)NCc2nc(-c3ccc(F)cc3)n[nH]2)n[nH]1	-1.75
CC(Cn1ccnc1)NS(=O)(=O)c1ccc(F)c(Cl)c1 (stereo unspecified)	9.25
Cc1ccc(Nc2c(C#N)c(=O)n(C)c(=O)n2C)cc1F	-4.99
N#Cc1ccnc(N2CCN(CC(O)c3ccccc3)CC2)c1 (stereo unspecified)	0.587
Cc1ccc(S(=O)(=O)NC2CCC(=O)NC2)cc1Br (stereo unspecified)	-2.38
Cc1cc(NC(=O)c2ccc(Br)cc2F)n(C)n1	3.42
Cc1ccc(C(=O)Nc2ccc(N(C)C)cn2)n1C	-2.48
CCN(CC)C(=O)CN(C)CCn1nc2ccccn2c1=O	-149
COCCOCC(=O)Nc1ccc(C)cc1Cl	1.85
Fc1ccc(C2CCCN2Cc2nnnn2C2CC2)cc1 (stereo unspecified)	15.5
CC(C)N(CCC#N)C(=O)c1cnc(-c2ccc3c(c2)OCO3)s1	0.247

SMILES	cytotoxicity at 10 µM [%]
Cc1cc(N(C)C)nc(N2CCN(C(C)c3nc(C)no3)CC2)n1 (stereo unspecified)	2.33
COc1cc(C)nc(N2CCN(C(C)c3nc(C)no3)CC2)n1 (stereo unspecified)	3.55
O=S(=O)(NCCN1CC=CC1)c1ccc(Cl)cc1	-6.04
CS(=O)(=O)CCOCCNc1ccc(C#N)cc1F	-3.34
O=C(NCC1CCOC1)c1csc(Cc2ccccc2)n1 (stereo unspecified)	-118
O=C(CCc1ccccn1)N1CCSC2(CCCCC2)C1	0.547
CN(C)c1ccc(NC(=O)NCc2cccs2)cn1	-1.15
O=C(c1cc(F)ccc1O)N1CCN(C2CCSC2)CC1 (stereo unspecified)	0.773
Cc1ccc(NC(=O)CS(=O)(=O)NC2CCC(C)CC2)nc1 (stereo unspecified)	-9.24
CCCn1nc(-c2nc(COc3ccccc3)no2)ccc1=O	-2.74
O=C1NCCCc2[nH]c(-c3nc(C4CCCCC4)no3)nc21	-0.627
Cn1ccc2c(-c3cc(N4CCCCC4)ncn3)ccnc21	-3.46
COCCCN1CCCC2(CCN(S(=O)(=O)c3cccnc3)C2)C1=O (stereo unspecified)	8.21
O=C(C1CC1)N1CCc2[nH]cnc2C12CCN(C1CCOCC1)CC2	-1.16
Cc1nccc(N2C[C@H](NC(=O)CNS(C)(=O)=O)[C@@H](C3CC3)C2)n1	-13.8
Cc1c(-c2nnc(SCC(=O)O)n2C(C)c2ccccc2)cnn1C (stereo unspecified)	-5.43
COc1ccccc1OCc1cc(C(=O)N2CCC(NC(C)=O)C2)n[nH]1 (stereo unspecified)	-4.26
COc1ccc(-c2ccc(C(=O)N3CCOCC3CC(N)=O)o2)cc1 (stereo unspecified)	3.16
CCCc1nc(C)cc(N2CCC3(CCC(=O)N(CCO)C3)CC2)n1	-6.71
O=C(CN1CCCC1c1nc(-c2ccccn2)no1)N1CCOCC1 (stereo unspecified)	6.08
COCc1ccc(C(=O)N2CCc3c(ncnc3N3CCOCC3)C2)o1	-2.17
CCc1nn(C)c(Cl)c1CN1CCC2(C1)CN(C)C(=O)O2 (stereo unspecified)	1.95
CC1(C)OC(=O)N(CC(=O)N2CCC(c3ccccc3F)C2)C1=O (stereo unspecified)	0.189

SMILES	cytotoxicity at 10 µM [%]
CSc1ccc(-c2nc(CN3CCC(CN)C3)c(C)o2)cc1 (stereo unspecified)	-2.65
CCN(Cc1cccc(C(=O)Nc2ncc(C)s2)c1)[C@H]1COC[C@@H]1O	-2.61
CCC(CO)N(Cc1ccsc1)Cc1ccccc1C(=O)O (stereo unspecified)	-14.4
O=c1c2cccc(F)c2ncn1CCN1CCNCC1	-0.812
Cc1nc(NCC23CCCN2CCC3)cc(C2CCCNC2)n1 (stereo unspecified)	7.54
COc1ncccc1-c1nc(-c2ccccn2)nn1C1CCN(C)CC1	-4.52
Cc1c(CNC(=O)c2cn(CCC3CCCCN3)nn2)cnn1C (stereo unspecified)	-3.44
Cc1cc(N2CCCC(O)(CN(C)C)CC2)nc(-c2ccccc2)n1 (stereo unspecified)	-9.41
COc1ccc(F)c(-c2cc(NCCO)nc(N)n2)c1	-1.21
CCN(CC)C(CNS(=O)(=O)NCc1ccccc1)c1ccco1 (stereo unspecified)	1.53
Cc1nc(C(C)NC(=O)COc2ccc(F)cc2)n[nH]1 (stereo unspecified)	6.39
O=C1O[C@@H]2CN(CCc3ccccc3)C[C@@H]2N1CCCN1CCOCC1	-3.2
Cc1cc(C)c(C(=O)N2CCOCC2c2c(C)nn(C)c2C)o1 (stereo unspecified)	-2.48
CC(C)(C)c1ncc(C(=O)NCCNC(=O)c2cccs2)s1	-1.56
COc1c(CNCCNC(=O)c2cccs2)c(C)nn1C	-0.373
CS(=O)(=O)NC1CCCN(C(=O)COCc2ccccc2)C1 (stereo unspecified)	-5.28
O=C(Cn1nc(-c2ccc(F)cc2)oc1=O)NCc1ccccc1F	-9.04
CN(CC(=O)N1CCCCC1Cn1cccn1)C1CC1 (stereo unspecified)	-3.45
CN(CC(=O)NCc1cccnc1N1CCCCC1)C(=O)c1cccs1	-14.8
CCn1cnnc1CNC(=O)N1CCC(CN2CCCCCC2)CC1	-8.57
O=C(c1cccc(F)c1)N1CCCN(Cc2cscn2)CC1	-3.13
Cc1cnn(CC2CCCN2C(=O)c2ccc(F)cc2Cl)c1 (stereo unspecified)	2.99
c1cnn(CC2CN(CC3CCCCC3)CCO2)c1 (stereo unspecified)	-7.85

SMILES	cytotoxicity at 10 µM [%]
CC(C)Oc1ccc(C(=O)N2CCC(Nc3cccnn3)CC2)cn1	-31
CN(C)c1cc(CNC(=O)c2n[nH]c(=O)c3ccccc23)ccn1	-3.79
CN(C)CCNC(=O)c1sc2ccccc2c1C1CCC(CN)CC1 (stereo unspecified)	-15.3
Cc1cccc(C(=O)N2C[C@@H]3COC[C@@H](CC(=O)N4CCCC4)[C@@H]3C2)n1	-120
CN(Cc1ccco1)C1CCC12CCN(C(=O)c1ccco1)CC2 (stereo unspecified)	-10.9
COCc1cnc2n1CCN(C1CCCC1)C2C (stereo unspecified)	9.13
CN(C)[C@@H]1CN(C(=O)c2ccc(C#N)cc2)[C@@H]2CCCO[C@H]12	-146
O=C1[C@H]2CN(Cc3ccc(F)cc3)C[C@H]2CN1c1cncnc1	-2.32
Cc1cccc(NC(=O)C2CCc3ccccc3N2)c1 (stereo unspecified)	-5.92
Cc1noc(C)c1CN1CCO[C@H]2[C@H](Oc3ccccn3)CC[C@@H]21	-6.69
CC(C)N1[C@H](CN2CCCC2)C[C@@H]2CN(Cc3ccoc3)CC[C@@H]21	-157
COc1c(CNC2(c3noc(C)n3)CCC2)c(C)nn1C	4.2
Cc1ccc2c(n1)N(CCn1cccn1)CCN(S(C)(=O)=O)C2	13.5
CCc1cnc(N2C[C@@H](NC(=O)c3cscn3)[C@H]3COC[C@H]32)nc1	-127
CC[C@@H]1N(Cc2ccc(F)cc2)CCC[C@]12CCC(=O)N2CCOC	11.5
O=C(c1cnc2ccccc2c1)N1CCC2(CCN2c2ncccn2)C1 (stereo unspecified)	-122
COc1ccccc1CN1CC[C@]2(C[C@@H](OC)CO2)C1	-5.35
CN(C)CCn1c2c(ccc1=O)CCN(C(=O)c1ccoc1)CC2	6.2
Cc1ccc(C)c(CN2C[C@@H]3CC[C@H]2CN(C(=O)c2cccnc2)C3)c1	3.41
